ChEMBL document CHEMBL3272319, “Alkyl streptozotocin analogues with improved biological activities” (J Med Chem, 1976)

How the values were obtained:
[1] = Antitumor activity against mouse S180A allografted in ICR mouse assessed as tumor growth at 125 mg/kg, ip qd for 5 days measured on day 7 relative to control; format: functional; details: route intraperitoneal
Summary of the method: (§1)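 Ascites Sarcoma 180 (1 × 10^7 cells) implanted into ICR mice, six animals per group. Five daily ip injections in saline (days 1–5). Sacrificed day 7. T/C % computed from total packed cell volume (ascites volume × PCV) vs controls. Grades: 100-66 = -, 65-41 = +, 40-11 = ++, 10-0 = +++.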

Rattus norvegicus [2] = test: Diabetogenic activity in iv dosed Wistar rat assessed as increase in blood sugar level administered as single dose by glucose oxidase method; format: ADME, organism-based; details: in vivo
Summary of the method: (§2)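 Male Wistar rats, about 200 g, five per group, fasted 16 h. Single iv dose into the femoral vein in physiological saline, equimolar across compounds. Caudal-vein blood sampled at set times over 24 h. Sugar measured by glucose oxidase.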

Mus musculus [3] = test: Toxicity in ICR mouse allografted with mouse S180A assessed as mortality at 125 mg/kg, ip qd for 5 days; format: organism-based; design: dose 125 mg/kg, route intraperitoneal; details: in vivo, 120 h
Summary of the method: (§3)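 Ascites Sarcoma 180 (1 × 10^7 cells) implanted into ICR mice, six per group; compound in saline ip once daily days 1-5; sacrifice on day 7; total packed cell volume (ascites volume × PCV) compared with controls as T/C %; mortality recorded.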

Salmonella typhi = test: Antibacterial activity against Salmonella typhi IFM 3020 assessed as growth inhibition after 18 hrs by broth dilution method; format: functional, Salmonella enterica subsp. enterica serovar Typhi; details: Salmonella enterica, IFM 3020, 18 h
Summary of the method: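 Twofold serial dilutions in heart infusion broth; inoculum from 24 h heart infusion broth culture diluted 100-fold in physiological saline; tubes incubated 30 °C for 18 h; MIC (µg/ml) = lowest level giving complete growth inhibition.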

Mus musculus [4] = test: Ratio of compound LD10 to streptozotocin LD10 for JCL-ICR mouse; format: ADME, organism-based; details: in vivo
Staphylococcus aureus = test: Antibacterial activity against Staphylococcus aureus FDA 209P JC-1 assessed as growth inhibition after 18 hrs by broth dilution method; format: functional; details: FDA 209P JC-1, 18 h
Summary of the method: (§4)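 Twofold serial dilutions in heart infusion broth. Inoculum was a 24-h heart infusion broth culture diluted 100-fold in physiological saline. Tubes incubated 30 °C for 18 h; the table footnote gives 32 °C for 24 h. MIC in µg/ml is the lowest level giving complete growth inhibition.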

Proteus vulgaris = test: Antibacterial activity against Proteus vulgaris AHU 1469 assessed as growth inhibition after 18 hrs by broth dilution method; format: functional; details: AHU 1469, 18 h; summary of the method: as §4
Mus musculus [5] = test: Toxicity in ICR mouse allografted with mouse S180A assessed as mortality at 100 mg/kg, ip qd for 5 days; format: organism-based; design: dose 100 mg/kg, route intraperitoneal; details: in vivo, 120 h; summary of the method: as §3
Shigella sonnei = test: Antibacterial activity against Shigella sonnei assessed as growth inhibition after 18 hrs by broth dilution method; format: functional; summary of the method: as §4
Enterococcus faecalis = test: Antibacterial activity against Streptococcus faecalis ATCC 10541 assessed as growth inhibition after 18 hrs by broth dilution method; format: functional; details: ATCC 10541, 18 h; summary of the method: as §4
Klebsiella pneumoniae = test: Antibacterial activity against Klebsiella pneumoniae ATCC 10031 assessed as growth inhibition after 18 hrs by broth dilution method; format: functional; details: ATCC 10031, 18 h; summary of the method: as §4
[6] = (§5) Acute toxicity in ip dosed JCL-ICR mouse assessed as animal death; format: organism-based; details: JCL-ICR, in vivo
Summary of the method: (§6)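 Groups of ten female JCL-ICR mice given single ip dose in physiological saline; deaths followed over 7 days; LD50 (and LD10) derived by Litchfield–Wilcoxon method.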

Mus musculus [7] = test: as §5; format: organism-based; details: in vivo; summary of the method: as §6
[8] = Antitumor activity against mouse S180A allografted in ICR mouse assessed as tumor growth at 100 mg/kg, ip qd for 5 days measured on day 7 relative to control; format: functional; details: route intraperitoneal; summary of the method: as §1
Pseudomonas fluorescens = test: Antibacterial activity against Pseudomonas fluorescens NIHJ B-254 assessed as growth inhibition after 18 hrs by broth dilution method; format: functional; details: NIHJ B-254, 18 h; summary of the method: as §4
[9] = Ratio of compound LD50 to streptozotocin LD50 for JCL-ICR mouse; format: ADME, organism-based; details: in vivo
Micrococcus luteus = test: Antibacterial activity against Sarcina lutea ATCC 9341 assessed as growth inhibition after 18 hrs by broth dilution method; format: functional; details: ATCC 9341, 18 h; summary of the method: as §4
Mus musculus [10] = test: Toxicity in BDF1 mouse allografted with mouse L1210 cells assessed as mortality at 50 mg/kg, ip qd for 5 days; format: organism-based; design: dose 50 mg/kg, route intraperitoneal; details: in vivo, 120 h
Summary of the method: (§7)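 L1210 (1 × 10^5 cells) implanted into BDF1 mice, six per group; compound in saline ip once daily days 1-5; effect read as % increase in life span, ILS = [(treated life span/control life span) − 1] × 100.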

Bacillus subtilis = test: Antibacterial activity against Bacillus subtilis ATCC 6633 assessed as growth inhibition after 18 hrs by broth dilution method; format: functional; details: ATCC 6633, 18 h; summary of the method: as §4
L1210 [11] = test: Antitumor activity against mouse L1210 cells allografted in BDF1 mouse assessed as increase in host lifespan at 50 mg/kg, ip qd for 5 days relative to control; format: functional; details: 120 h, route intraperitoneal; summary of the method: as §7
Escherichia coli = test: Antibacterial activity against Escherichia coli NIHJ JC-2 assessed as growth inhibition after 18 hrs by broth dilution method; format: functional; details: NIHJ JC-2, 18 h; summary of the method: as §4
Mus musculus [12] = test: Toxicity in ip dosed BDF1 mouse allografted with mouse L1210 cells assessed as optimal dose required for mortality administered qd for 5 days; format: organism-based; details: in vivo, 120 h
Mus musculus [13] = test: Toxicity in ICR mouse allografted with mouse EAC assessed as mortality at 150 mg/kg, ip qd for 5 days; format: organism-based; design: dose 150 mg/kg, route intraperitoneal; details: in vivo, 120 h
Summary of the method: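 Ehrlich ascites carcinoma (1 × 10^7 cells) implanted into ICR mice, six per group; compound ip daily for 5 days; mice sacrificed day 7; tumour burden as total packed cell volume (ascites volume × PCV), T/C % vs controls; mortality recorded.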

Ehrlich = test: Antitumor activity against mouse EAC allografted in ICR mouse assessed as tumor growth at 150 mg/kg, ip qd for 5 days measured on day 7 relative to control; format: functional; details: route intraperitoneal
Summary of the method: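 Ehrlich ascites carcinoma (1 × 10^7 cells) implanted into ICR mice, six per group. Drug in saline ip, qd days 1–5. Mice killed day 7. Total packed cell volume = ascites volume × % packed cell volume; T/C % = TPCV treated/control × 100. Activity graded from T/C.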

[14] = Therapeutic index, ratio of LD10 for JCL-ICR mouse to ED90 for mouse S180A cells allografted in ICR mouse; details: read-out: TI
Rattus norvegicus [15] = test: Diabetogenic activity in Wistar rat assessed as increase in blood sugar level at 68 mg/kg, iv administered as single dose by glucose oxidase method; format: ADME, organism-based; design: dose 68 mg/kg, route intravenous; details: in vivo; summary of the method: as §2
L1210 [16] = test: Antitumor activity against mouse L1210 cells allografted in ip dosed BDF1 mouse assessed as 30% increase in host lifespan administered for qd for 5 days; format: functional
[17] = Antitumor activity against mouse S180A allografted in ICR mouse assessed as tumor growth at 25 mg/kg, ip qd for 5 days measured on day 7 relative to control; format: functional; details: route intraperitoneal; summary of the method: as §1
[18] = Acute toxicity in iv dosed mouse; format: organism-based; details: in vivo
Rattus norvegicus [19] = test: Diabetogenic activity in Wistar rat assessed as increase in blood sugar level at 30 to 120 mg/kg, ip qd for 1 month measured 24 hrs last drug dosage by glucose oxidase method; format: ADME, organism-based; design: dose 30-120 mg/kg, route intraperitoneal; details: in vivo
Summary of the method: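 Male Wistar rats, about 150 g, five per group. Drug in physiological saline given ip qd on days 1–30. Blood drawn 24 h after the last dose. Sugar measured by glucose oxidase.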

[20] = Antitumor activity against mouse S180A cells allografted in ip dosed ICR mouse administered qd for 5 days; format: functional; details: 120 h; summary of the method: as §1
Mus musculus [21] = test: Toxicity in ICR mouse allografted with mouse S180A assessed as mortality at 25 mg/kg, ip qd for 5 days; format: organism-based; design: dose 25 mg/kg, route intraperitoneal; details: in vivo, 120 h; summary of the method: as §3
[22] = Acute toxicity in iv dosed dog; format: organism-based, Canis lupus familiaris; details: in vivo

CCCCN(N=O)C(=O)N[C@H]1[C@@H](OC)O[C@H](CO)[C@@H](O)[C@@H]1O
T/C [1]: 75%
Activity (Rattus norvegicus [2]): Non-toxic
Activity (Mus musculus [3]): Non-toxic

CCN(N=O)C(=O)N[C@H]1[C@H](OC)O[C@H](CO)[C@@H](O)[C@@H]1O
MIC (Salmonella typhi): > 1000 µg/mL
Ratio (Mus musculus [4]): 2
MIC (Staphylococcus aureus): > 1000 µg/mL
MIC (Proteus vulgaris): > 1000 µg/mL
Activity (Mus musculus [5]): Non-toxic
MIC (Shigella sonnei): > 1000 µg/mL
MIC (Enterococcus faecalis): > 1000 µg/mL
MIC (Klebsiella pneumoniae): > 1000 µg/mL
LD50 [6]: 1700 mg/kg
LD10 (Mus musculus [7]): 1380 mg/kg
T/C [8]: 65%
MIC (Pseudomonas fluorescens): > 1000 µg/mL
selectivity ratio [9]: 2
MIC (Micrococcus luteus): > 1000 µg/mL
Activity (Mus musculus [10]): Non-toxic
Activity (Rattus norvegicus [2]): Non-toxic
MIC (Bacillus subtilis): > 1000 µg/mL
ILS at 50 mg/kg (L1210 [11]): 14%
MIC (Escherichia coli): > 1000 µg/mL

CO[C@@H]1O[C@H](CO)[C@@H](O)[C@H](O)[C@H]1NC(=O)N(C)N=O
MIC (Salmonella typhi): > 1000 µg/mL
Ratio (Mus musculus [4]): 2
MIC (Staphylococcus aureus): > 1000 µg/mL
MIC (Proteus vulgaris): > 1000 µg/mL
Activity (Mus musculus [12]): 400 mg/kg/day
Activity (Mus musculus [13]): Non-toxic
T/C (Ehrlich): 1%
selectivity ratio [14]: 16
Activity (Rattus norvegicus [15]): Non-toxic
Activity (L1210 [16]): 33 mg/kg/day
MIC (Shigella sonnei): > 1000 µg/mL
MIC (Enterococcus faecalis): > 1000 µg/mL
MIC (Klebsiella pneumoniae): > 1000 µg/mL
LD50 [6]: 1700 mg/kg
LD10 (Mus musculus [7]): 800 mg/kg
MIC (Pseudomonas fluorescens): > 1000 µg/mL
selectivity ratio [9]: 2
MIC (Micrococcus luteus): > 1000 µg/mL
T/C [17]: 22%
LD50 [18]: 1620 mg/kg
Activity (Mus musculus [10]): Non-toxic
MIC (Bacillus subtilis): > 1000 µg/mL
ILS at 50 mg/kg (L1210 [11]): 40%
Activity (Rattus norvegicus [19]): Non-toxic
ED90 [20]: 50 mg/kg/day
MIC (Escherichia coli): > 1000 µg/mL
Activity (Mus musculus [21]): Non-toxic
LD50 [22]: 400 mg/kg
